Results as given in paper PMC6499389 (European journal of medicinal chemistry, 2019).
Like-named read-outs stand apart in the source and are kept apart here. Blank lines part the entries; values can stand above or below the compound they belong to.

Assays:
[1] = target: T1, hTopo I (Homo sapiens, UniProt P11387); assay: Relaxation assay for hTopo I; assay type: biochemical; settings: for fold lower activity (loss in hTopo I inhibition) than 217: relative to 217; for fold lower activity (loss in hTopo I inhibition) than 217 / fold lower activity (loss in hTopo I inhibition) than 5a: from relaxation assay IC50; for fold lower activity (loss in hTopo I inhibition) than 5a: relative to 5a
T1 sequence (P11387 1-765): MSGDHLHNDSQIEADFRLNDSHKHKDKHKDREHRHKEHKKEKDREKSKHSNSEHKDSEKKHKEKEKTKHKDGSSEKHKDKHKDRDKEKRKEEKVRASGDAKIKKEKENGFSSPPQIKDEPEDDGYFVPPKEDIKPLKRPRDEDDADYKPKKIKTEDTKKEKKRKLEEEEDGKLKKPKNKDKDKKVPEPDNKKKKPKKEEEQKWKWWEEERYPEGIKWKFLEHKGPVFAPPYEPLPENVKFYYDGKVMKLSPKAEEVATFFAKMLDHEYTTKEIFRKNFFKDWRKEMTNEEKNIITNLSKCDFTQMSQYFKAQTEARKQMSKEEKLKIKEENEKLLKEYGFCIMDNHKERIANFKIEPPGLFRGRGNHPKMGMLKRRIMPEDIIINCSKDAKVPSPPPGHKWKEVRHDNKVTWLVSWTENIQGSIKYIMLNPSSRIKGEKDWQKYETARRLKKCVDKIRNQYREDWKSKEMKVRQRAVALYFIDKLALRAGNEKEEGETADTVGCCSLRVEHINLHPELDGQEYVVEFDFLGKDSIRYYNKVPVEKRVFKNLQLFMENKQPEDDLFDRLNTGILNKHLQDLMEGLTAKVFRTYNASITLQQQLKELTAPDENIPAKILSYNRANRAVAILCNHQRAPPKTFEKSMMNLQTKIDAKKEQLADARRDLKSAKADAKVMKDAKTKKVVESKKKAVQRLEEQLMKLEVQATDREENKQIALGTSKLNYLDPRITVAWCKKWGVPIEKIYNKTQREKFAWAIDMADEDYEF
Method in brief: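 Supercoiled pBR322 (0.3 μg) was relaxed by 1 unit of commercial human Topo I. Buffer: 50 mM Tris-HCl pH 7.5, 100 mM NaCl, 10 mM MgCl2, 1 mM DTT, 50 μg/ml BSA, plus varied test compound concentrations. Incubation was 15 min at 37°C, stopped with 25 mM EDTA. Products ran on 1.2% agarose, 2 V/cm, 15 h, TAE, then were ethidium-stained and imaged. IC50 came from band quantification.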

[2] = tested on: colon cancer (HT-29) xenograft; settings: HT-29 xenograft model, mice; cited from earlier work
[3] = tested on: 27-bp sequence d(CCTTACGTGCATAGTCATTCATGACCG) of dsDNA; assay: DNA binding assay; settings: compound 25 μM
[4] = tested on: calf thymus DNA (Ct-DNA); assay: DNA binding assay; settings: several ratios of DNA to FQ
[5] = tested on: calf thymus DNA (Ct-DNA); settings: ref Previous studies; cited from earlier work

fold lower activity (loss in hTopo I inhibition) than 217 [1]: more than 3 fold
Compound: COc1c(N2CC[C@@H](N)C2)c(F)cc2c(=O)c(C(=O)O)cn(Cc3ccc(-c4ccccc4)cc3)c12 [226/4d, (R)-1-([1,1′-biphenyl]-4-ylmethyl)-7-(3-aminopyrrolidin-1-yl)-6-fluoro-8-methoxy-4-oxo-1,4-dihydroquinoline-3-carboxylic acid]

fold lower activity (loss in hTopo I inhibition) than 217 [1]: ≥ 7 fold
Compound: COc1c(N2CC[C@@H](CN)C2)c(F)cc2c(=O)c(C(=O)O)cn(Cc3ccc(-n4cccn4)cc3)c12 [292B/7a, (S)-1-(4-(1H-pyrazol-1-yl)benzyl)-7-(3-(aminomethyl)pyrrolidin-1-yl)-6-fluoro-8-methoxy-4-oxo-1,4-dihydroquinoline-3-carboxylic acid]

IC50 [1]: > 200 µM
Compound: O=C(O)c1cn(Cc2ccc(-n3cccn3)cc2)c2cc(NC[C@@H]3CCNC3)c(F)cc2c1=O [298B/9e, (R)-1-(4-(1H-pyrazol-1-yl)benzyl)-6-fluoro-4-oxo-7-((pyrrolidin-3-ylmethyl)amino)-1,4-dihydroquinoline-3-carboxylic acid]

Compound: COc1c(N2CC[C@@H](CN)C2)c(F)cc2c(=O)c(C(=O)O)cn(Cc3ccc4ccccc4c3)c12 [Compound 227]
inhibition of proliferation of colon cancer in vivo [2]: exhibited activity but was not as effective as 217

fold lower activity (loss in hTopo I inhibition) than 5a [1]: 4 fold | fold more active than 5f ([1]; relative to C7 N-methyl AMP analog 5f): ~3 fold
Compound: O=C(O)c1cn(Cc2ccc(-c3ccccc3)cc2)c2cc(N3C[C@H]4CCNC[C@H]4C3)c(F)cc2c1=O [091/5k, 1-([1,1′-biphenyl]-4-ylmethyl)-6-fluoro-7-((3aS,7aS)-hexahydro-1H-pyrrolo[3,4-c]pyridin-2(3H)-yl)-4-oxo-1,4-dihydroquinoline-3-carboxylic acid]

fold lower activity (loss in hTopo I inhibition) than 5a [1]: 2 fold
Compound: CN[C@@H]1CCN(c2cc3c(cc2F)c(=O)c(C(=O)O)cn3Cc2ccc(-c3ccccc3)cc2)C1 [118/5h, (R)-1-([1,1′-biphenyl]-4-ylmethyl)-6-fluoro-7-(3-(methylamino)pyrrolidin-1-yl)-4-oxo-1,4-dihydroquinoline-3-carboxylic acid]

bathochromic shift upon addition of 27-bp dsDNA [3]: a bathochromic shift was not observed
Compound: COc1c(N2CC[C@@H](CN)C2)c(F)cc2c(=O)c(C(=O)O)cn(Cc3ccc(-c4ccccc4)cc3)c12 [Compound 217]
fluorescence quenching upon addition of 27-bp dsDNA ([3]; dsDNA 0–200 μM, n=3): quenched in a concentration-dependent manner | inhibition of proliferation of colon cancer in vivo [2]: inhibited the proliferation of colon cancer in vivo as well as fluorouracil | fluorescence quenching upon addition of Ct-DNA [4]: Modest fluorescence quenching | bathochromic shift upon addition of Ct-DNA ([4]; fluoroquinolone 25 μM, Ct-DNA 0 or 400 μM): no bathochromic shift was observed

fold lower activity (loss in hTopo I inhibition) than 217 [1]: 3- to 7 fold
Compound: COc1c(N2CC[C@@H](CN)C2)c(F)cc2c(=O)c(C(N)=O)cn(Cc3ccc(-c4ccccc4)cc3)c12 [251/3b, (S)-1-([1,1′-biphenyl]-4-ylmethyl)-7-(3-(aminomethyl)pyrrolidin-1-yl)-6-fluoro-8-methoxy-4-oxo-1,4-dihydroquinoline-3-carboxamide]

Compound: CNC(=O)c1cn(Cc2ccc(-c3ccccc3)cc2)c2c(OC)c(N3CC[C@@H](CN)C3)c(F)cc2c1=O [242/3a, (S)-1-([1,1′-biphenyl]-4-ylmethyl)-7-(3-(aminomethyl)pyrrolidin-1-yl)-6-fluoro-8-methoxy-N-methyl-4-oxo-1,4-dihydroquinoline-3-carboxamide]
fold lower activity (loss in hTopo I inhibition) than 217 [1]: 3- to 7 fold

fold lower activity (loss in hTopo I inhibition) than 5a [1]: 2 fold
Compound: O=C(O)c1cn(Cc2ccc(-c3ccccc3)cc2)c2cc(N3CC4CNCC4C3)c(F)cc2c1=O (stereo not drawn) [089/5l, 1-([1,1′-biphenyl]-4-ylmethyl)-6-fluoro-7-(hexahydropyrrolo[3,4-c]pyrrol-2(1H)-yl)-4-oxo-1,4-dihydroquinoline-3-carboxylic acid]

Compound: CCn1cc(C(=O)O)c(=O)c2cc(F)c(N3CCNCC3)cc21 [Norfloxacin]
bathochromic shift upon addition of Ct-DNA [5]: an observed bathochromic shift | fluorescence quenching upon addition of Ct-DNA [5]: significant quenching

fold lower activity (loss in hTopo I inhibition) than 5a [1]: 4 fold
Compound: N[C@@H]1CCN(c2cc3c(cc2F)c(=O)c(C(=O)O)cn3Cc2ccc(-c3ccccc3)cc2)C1 [117/5g, (R)-1-([1,1′-biphenyl]-4-ylmethyl)-7-(3-aminopyrrolidin-1-yl)-6-fluoro-4-oxo-1,4-dihydroquinoline-3-carboxylic acid]

fold lower activity (loss in hTopo I inhibition) than 5a [1]: ~4 fold | fold lower activity than its cognate C6-fluorine analog 7a ([1]; relative to 7a as printed): 4 fold
Compound: NC[C@@H]1CCN(c2ccc3c(=O)c(C(=O)O)cn(Cc4ccc(-c5ccccc5)cc4)c3c2)C1 [086B/6a, (S)-1-([1,1′-biphenyl]-4-ylmethyl)-7-(3-(aminomethyl)pyrrolidin-1-yl)-4-oxo-1,4-dihydroquinoline-3-carboxylic acid]

fold lower activity (loss in hTopo I inhibition) than 217 [1]: 2 fold
Compound: COc1c(N2CC[C@@H](CN)C2)c(F)cc2c(=O)c(C(=O)O)cn(Cc3ccc(-c4ccc(F)cc4)cc3)c12 [277/7c, (S)-7-(3-(aminomethyl)pyrrolidin-1-yl)-6-fluoro-1-((4′-fluoro-[1,1′-biphenyl]-4-yl)methyl)-8-methoxy-4-oxo-1,4-dihydroquinoline-3-carboxylic acid]

fold lower activity (loss in hTopo I inhibition) than 217 [1]: about 2 fold
Compound: CN[C@@H]1CCN(c2c(F)cc3c(=O)c(C(=O)O)cn(Cc4ccc(-c5ccccc5)cc4)c3c2OC)C1 [228/4e, (R)-1-([1,1′-biphenyl]-4-ylmethyl)-6-fluoro-8-methoxy-7-(3-(methylamino)pyrrolidin-1-yl)-4-oxo-1,4-dihydroquinoline-3-carboxylic acid]

fold improvement of hTopo I inhibition compared to 9a ([1]; relative to 9a): 2 fold
Compound: O=C(O)c1cn(Cc2ccc(-n3cccn3)cc2)c2cc(N3C[C@H]4CCNC[C@H]4C3)c(F)cc2c1=O [300B/9c, 1-(4-(1H-pyrazol-1-yl)benzyl)-6-fluoro-7-((3aS,7aS)-hexahydro-1H-pyrrolo[3,4-c]pyridin-2(3H)-yl)-4-oxo-1,4-dihydroquinoline-3-carboxylic acid]

fold lower activity (loss in hTopo I inhibition) than 217 [1]: ≥ 7 fold
Compound: COc1c(N2CC[C@@H](CN)C2)c(F)cc2c(=O)c(C(=O)O)cn(Cc3cc(-c4ccccc4)no3)c12 [294B/7b, (S)-7-(3-(aminomethyl)pyrrolidin-1-yl)-6-fluoro-8-methoxy-4-oxo-1-((3-phenylisoxazol-5-yl)methyl)-1,4-dihydroquinoline-3-carboxylic acid]
